Experiments:
MA104 cells = assay: Cytotoxicity by microscopical cell morphology evaluation; type: cell-based; details: mean of three independent experiments
Summary of the method: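 Toxicity to MA104 cells was scored by microscopic assessment of cell morphology. Cells were grown in 199 medium with 10% fetal bovine serum and antibiotics at 37 °C in humidified 5% CO2. Test compound was dissolved in 1% DMSO in 199 medium and filtered at 0.22 μm. CC50 was estimated by linear regression of concentration–effect curves, as the mean of three independent experiments.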

[1] = system: human rotavirus (Wa-1 strain); assay: Antirotavirus activity by cytopathic effect; type: cell-based; details: for antiviral (antirotavirus) activity in words: non-cytotoxic concentrations; for IC50: human rotavirus, NA = no antiviral activity
Summary of the method: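 MA104 cells grown in 199 medium with 10% fetal bovine serum, penicillin G, streptomycin and amphotericin B at 37 °C, 5% CO2, were infected with human rotavirus Wa-1, which had been propagated in MA104 cells with trypsin (5 μg/ml) and titred as TCID50/ml. Test compound was dissolved in 1% DMSO in 199 medium and filter-sterilised. Read-out was cytopathic-effect inhibition. IC50 came from linear regression of concentration–effect curves, as the mean of three independent experiments.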

rotavirus = rotavirus infection in vitro; cited from earlier work

Compound | CC50 (MA104 cells; flavonols (Table 1)) | antiviral (antirotavirus) activity in words [1] | IC50 ([1]; flavonols (Table 1)) | also measured
O=c1c(O)c(-c2ccccc2O)oc2ccccc12 [compound 1] | 61.4 µM | did not grant antiviral activity | – | –
O=c1c(O)c(-c2cccc(O)c2)oc2ccccc12 [compound 2] | 61.4 µM | – | 27.5 µM | –
O=c1c(O)c(-c2ccc(O)cc2)oc2ccccc12 [compound 3] | 61.4 µM | did not grant antiviral activity | – | –
O=c1c(O)c(-c2ccc(O)c(O)c2)oc2ccccc12 [compound 4] | 57.7 µM | – | 14.4 µM | –
O=c1c(O)c(-c2cc(O)ccc2O)oc2ccccc12 [compound 5] | 57.7 µM | did not grant antiviral activity | – | –
O=c1c(O)c(-c2cc(O)c(O)c(O)c2)oc2ccccc12 [compound 6] | 27.2 µM | – | 18.2 µM | –
COc1ccc(-c2oc3ccccc3c(=O)c2O)cc1 [compound 7] | 29.1 µM | antiviral action was not observed | – | –
COc1ccccc1-c1oc2ccccc2c(=O)c1O [compound 8] | 44.7 µM | antiviral action was not observed | – | –
COc1ccc(-c2oc3ccccc3c(=O)c2O)c(OC)c1 [compound 9] | 52.3 µM | – | 26.2 µM | –
COc1ccc(-c2oc3ccccc3c(=O)c2O)cc1OC [compound 10] | 52.3 µM | – | 13.1 µM | –
COc1cc(-c2oc3ccccc3c(=O)c2O)cc(OC)c1OC [compound 11] | 47.5 µM | – | 11.9 µM | –
COc1ccc(-c2oc3ccccc3c(=O)c2O)c(OC)c1OC [compound 12] | 23.8 µM | – | 6.09 µM | –
O=c1c(O)c(-c2ccc(OCc3ccccc3)cc2)oc2ccccc12 [compound 13] | 22.7 µM | considerable antirotavirus action | 3.78 µM | –
CCOc1cccc(-c2oc3ccccc3c(=O)c2O)c1 [compound 14] | 111 µM | – | – | –
CCOc1ccccc1-c1oc2ccccc2c(=O)c1O [compound 15] | 111 µM | – | – | –
CCOc1ccc(-c2oc3ccccc3c(=O)c2O)c(OCC)c1 [compound 16] | 47.8 µM | – | – | –
CCOc1ccc(OCC)c(-c2oc3ccccc3c(=O)c2O)c1 [compound 17] | 23.9 µM | – | 12 µM | –
CCOc1ccc(-c2oc3ccccc3c(=O)c2O)cc1OCC [compound 18] | 47.8 µM | promising antiviral activity | 7.97 µM | –
O=c1c(O)c(-c2ccccc2OCc2ccccc2)oc2ccccc12 [compound 19] | 45.3 µM | considerable antirotavirus action | 7.55 µM | –

Compound | CC50 (MA104 cells; flavonols (Table 1)) | antiviral (antirotavirus) activity in words [1] | IC50 ([1]; flavonols (Table 1)) | also measured
CCc1ccc(-c2oc3ccccc3c(=O)c2O)cc1 [compound 21] | 14.7 µM | Antiviral activity was provided | 3.64 µM | –
CCCCOc1cccc(-c2oc3ccccc3c(=O)c2O)c1 [compound 22] | 25.1 µM | – | 6.12 µM | –
CCCCOc1ccccc1-c1oc2ccccc2c(=O)c1O [compound 23] | 302 µM | – | 75.4 µM | –
CCCCOc1ccc(-c2oc3ccccc3c(=O)c2O)cc1 [compound 24] | 201 µM | – | 40.6 µM | –
CCCCOc1ccc(-c2oc3ccccc3c(=O)c2O)cc1OCCCC [compound 25] | 40.8 µM | higher activity | 6.8 µM | –
CCCCOc1ccc(-c2oc3ccccc3c(=O)c2O)c(OCCCC)c1 [compound 26] | 40.8 µM | – | 10.2 µM | –
O=c1c(O)c(-c2ccccc2)oc2cc(O)ccc12 [compound 27] | 61.4 µM | – | 15.7 µM | –
O=c1c(O)c(-c2ccc(O)c(O)c2)oc2cc(O)cc(O)c12 [compound 28] | 103 µM | antiviral activity was not observed | – | –
COc1ccc2oc(-c3ccccc3)c(O)c(=O)c2c1 [compound 29] | 29.1 µM | – | – | –
COc1ccc2c(=O)c(O)c(-c3ccccc3)oc2c1 [compound 30] | 29.1 µM | – | – | –
COc1ccc(-c2oc3cccc(OC)c3c(=O)c2O)cc1 [compound 31] | 26.2 µM | – | 4.69 µM | –
COc1ccc(-c2oc3ccc(OC)cc3c(=O)c2O)cc1 [compound 32] | 105 µM | – | 17.4 µM | –
COc1ccc(-c2oc3cc(OC)ccc3c(=O)c2O)cc1 [compound 33] | 26.2 µM | – | 6.37 µM | –
COc1ccc(-c2oc3cc(OC)ccc3c(=O)c2O)c(OC)c1 [compound 34] | 47.4 µM | – | 11.8 µM | –
CCOc1ccc2c(=O)c(O)c(-c3ccccc3)oc2c1 [compound 35] | 111 µM | – | – | –
CCOc1ccc(-c2oc3cc(OCC)ccc3c(=O)c2O)cc1 [compound 36] | 47.8 µM | antiviral activity was detected | 12 µM | –
CCOc1cccc(-c2oc3cc(OCC)ccc3c(=O)c2O)c1 [compound 37] | 47.8 µM | antiviral activity was detected | 7.97 µM | –
CCCCOc1ccc2c(=O)c(O)c(-c3ccccc3)oc2c1 [compound 38] | 50.3 µM | Antiviral activity was provided | 8.38 µM | –
O=c1c(O)c(-c2ccc(OCc3ccccc3)cc2)oc2cc(OCc3ccccc3)ccc12 [compound 39] | 69.3 µM | Antiviral activity was provided | 17.3 µM | –

Compound | CC50 (MA104 cells; flavonols (Table 1)) | antiviral (antirotavirus) activity in words [1] | IC50 ([1]; flavonols (Table 1)) | also measured
COc1c(OC)c(O)c2c(=O)cc(-c3ccc(O)cc3)oc2c1OC [compound 40] | – | – | – | CC50 (MA104 cells; flavones (Table 2)): 22.7 µM; IC50 ([1]; flavones (Table 2)): 7.56 µM
COc1c(-c2ccc(O)c(O)c2)oc2cc(O)cc(O)c2c1=O [compound 43] | – | conferred an antiviral activity | – | CC50 (MA104 cells; flavones (Table 2)): 49.3 µM; IC50 ([1]; flavones (Table 2)): 12.3 µM
C[C@@H]1O[C@@H](Oc2c(-c3ccc(O)c(O)c3)oc3cc(O)cc(O)c3c2=O)[C@H](O)[C@H](O)[C@H]1O [compound 44] | – | did not provide antiviral activity | – | CC50 (MA104 cells; flavones (Table 2)): 69.6 µM
C[C@@H]1O[C@@H](OC[C@H]2O[C@@H](Oc3c(-c4ccc(O)c(O)c4)oc4cc(O)cc(O)c4c3=O)[C@H](O)[C@@H](O)[C@@H]2O)[C@H](O)[C@H](O)[C@H]1O [compound 45, rutin] | – | did not provide antiviral activity | – | inhibitory effect on rotavirus infection in words (rotavirus): low inhibitory effect
O=c1c(OS(=O)(=O)O)c(-c2ccc(O)c(O)c2)oc2cc(O)cc(O)c12 [compound 47] | – | conferred an antiviral activity | – | CC50 (MA104 cells; flavones (Table 2)): 40.9 µM; IC50 ([1]; flavones (Table 2)): 10.2 µM
COc1ccc(-c2cc(=O)c3cc(OCc4ccccc4)ccc3o2)cc1 [compound 48] | – | antiviral activity was not shown | – | CC50 (MA104 cells; flavones (Table 2)): 21.8 µM
COc1ccc(-c2cc(=O)c3c(OC)c(OC)c(OC)c(OC)c3o2)cc1 [compound 49] | – | – | – | CC50 (MA104 cells; flavones (Table 2)): 168 µM; IC50 ([1]; flavones (Table 2)): 28.2 µM
COc1ccc(-c2cc(=O)c3c(O)cc(OC)cc3o2)cc1 [compound 50] | – | – | – | CC50 (MA104 cells; flavones (Table 2)): 52.4 µM; IC50 ([1]; flavones (Table 2)): 13.1 µM
COc1ccc(-c2cc(=O)c3c(O)c(OC)c(OC)c(OC)c3o2)cc1 [compound 51] | – | – | – | CC50 (MA104 cells; flavones (Table 2)): 43.6 µM; IC50 ([1]; flavones (Table 2)): 7.26 µM
COc1ccc(-c2cc(=O)c3c(O)c(OC)c(OC)cc3o2)cc1 [compound 52] | – | – | – | CC50 (MA104 cells; flavones (Table 2)): 23.8 µM; IC50 ([1]; flavones (Table 2)): 15.6 µM
COc1ccc(-c2cc(=O)c3c(OC)c(OC)c(OC)cc3o2)cc1OC [compound 54] | – | – | – | CC50 (MA104 cells; flavones (Table 2)): 41.9 µM; IC50 ([1]; flavones (Table 2)): 6.98 µM
COc1ccc(-c2cc(=O)c3c(OC)c(OC)c(OC)c(OC)c3o2)cc1OC [compound 55] | – | antiviral effect was not shown | – | CC50 (MA104 cells; flavones (Table 2)): 38.8 µM
COc1ccc(-c2oc3c(OC)c(OC)c(OC)c(OC)c3c(=O)c2OC)cc1OC [compound 57] | – | weak antirotavirus activity | – | CC50 (MA104 cells; flavones (Table 2)): 36.1 µM; IC50 ([1]; flavones (Table 2)): 18 µM
COc1cc(-c2oc3c(OC)c(OC)cc(O)c3c(=O)c2OC)ccc1O [compound 59] | – | – | – | CC50 (MA104 cells; flavones (Table 2)): 41.7 µM; IC50 ([1]; flavones (Table 2)): 6.95 µM
COc1ccc(-c2oc3c(OC)c(OC)c(OC)c(O)c3c(=O)c2OC)cc1O [compound 60] | – | – | – | CC50 (MA104 cells; flavones (Table 2)): 77.2 µM; IC50 ([1]; flavones (Table 2)): 77.2 µM
COc1ccc(-c2cc(=O)c3c(O)cc(O[C@@H]4O[C@H](CO[C@@H]5O[C@@H](C)[C@H](O)[C@@H](O)[C@H]5O)[C@@H](O)[C@H](O)[C@H]4O)cc3o2)cc1O [dosmin] | – | – | – | IC50 (rotavirus): 10 µM
COc1ccc([C@@H]2CC(=O)c3c(O)cc(O[C@@H]4O[C@H](CO[C@@H]5O[C@@H](C)[C@H](O)[C@@H](O)[C@H]5O)[C@@H](O)[C@H](O)[C@H]4O)cc3O2)cc1O [hesperidin] | – | – | – | IC50 (rotavirus): 10 µM
quercetrin [compound 46] | – | did not provide antiviral activity | – | CC50 (MA104 cells; flavones (Table 2)): 27.2 µM
